This is a sample that favours compounds with a hit; in the whole collection about 3.8% have one here.
XiGFP reactiv = activators of inactive X chromosome reactivation, primary screen, imaging, XiGFP fibroblasts, GFP high-content imaging, set 2. hit rate 0.055% among 360,000. AID 743238, 2013. activation, % at 7.58 µM. XiGFP mouse fibroblasts, % GFP-positive cells imaging, 3 d; cells co-treated with 5-aza-dC sensitizer; scaled so ellipticine positive control = 100%;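 active = mean normalized replicate activation at least 10% and every replicate at or above 10%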;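 also: 0% = median of on-plate neutral control wells and 100% = ellipticine 6 µM median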
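assay system = SV40-immortalized XiGFP fibroblast cells, line 68-5-11 | buffer or medium = DMEM plus 5-aza-dC sensitizer | doses = single-point pinned compound dosing | times = 3-day compound exposure, then 15 min fixation at room temperature | benchmarks = positive control ellipticine, 6 µM final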
ARNT TACC3 PPI = disruptors of ARNT/TACC3 protein interaction, primary screen, biochemical, AlphaScreen, single concentration. Transforming acidic coiled-coil-containing protein 3 (Homo sapiens), Q9Y6A5. AID 623870, 2012. hit rate 0.66% among 390,000. inhibition, % at 9.99 µM. AlphaScreen His-ARNT PAS-B/GST-TACC3 binding, luminescence; TACC3 fragment carries E629A point mutation;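 active = mean inhibition of replicates at least 50% and at least half of replicates each reaching 50%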;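 also: 0% = complete ARNT plus TACC3 wells and 100% = ARNT alone without TACC3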
FN deposition inh = inhibitors of fibronectin matrix deposition, primary screen, AH1F cells, Alexa488-fibronectin fluorescence, plate reader; hit rate 0.086% among 350,000; inhibition, % at 12.6 µM; AH1F fibroblasts, overnight;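 active = mean inhibition across replicates of 30% or more, regardless of how many single replicates reach that level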;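 also: positive control wells lacked labelled fibronectin entirely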
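Assay system: AH1F fibroblasts / Quantity: 10000 cells per well / Medium: DMEM plus 2% serum, read in PBS / Reagent: labelled fibronectin 24 nM / Dosing: single dose, pinned / Times: 1 h cell attachment, overnight exposure to compound and label / Signal: fluorescence, ex 485 nm, em 525 nm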
SIRT5 inh = SIRT5 desuccinylase inhibitors, primary screen, biochemical, fluorescence imaging, single point, set 5; NAD-dependent protein deacylase sirtuin-5, mitochondrial (Homo sapiens), Q9NXA8; Purified SirT5, succinyl-peptide AMC, trypsin-coupled fluorescence; inhibition, % at 15 µM; hit rate 1.1% among 330,000; AID 652115, 2013; in the data active = inhibition above about 15%
Target sequence (Q9NXA8 whole entry, looked up): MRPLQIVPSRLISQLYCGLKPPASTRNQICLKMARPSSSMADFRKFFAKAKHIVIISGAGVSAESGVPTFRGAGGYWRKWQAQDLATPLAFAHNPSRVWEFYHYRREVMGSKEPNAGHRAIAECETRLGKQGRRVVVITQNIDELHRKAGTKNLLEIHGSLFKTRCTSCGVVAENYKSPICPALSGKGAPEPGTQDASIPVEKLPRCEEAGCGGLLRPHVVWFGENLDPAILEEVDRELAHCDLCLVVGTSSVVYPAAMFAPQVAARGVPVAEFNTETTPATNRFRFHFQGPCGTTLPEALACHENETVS
FGF22 binding = binders of human FGF22 protein, primary screen, FGF22 synaptogenesis inhibitor project, biophysical, thermal shift, single point; Fibroblast growth factor 22 (Homo sapiens), Q9HCT0; recombinant FGF22 thermal shift, SYPRO orange fluorescence; percent of sucrose octasulfate shift, DMSO zero; activity (Tm shift, normalised), % at 9.99 µM; AID 651658, 2012; hit rate 1.5% among 340,000;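 active = mean Tm shift, scaled 0 neutral to 100 positive control, at about 1.3% or above, every replicate too, limit read from the data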
Target sequence (Q9HCT0 whole entry, looked up): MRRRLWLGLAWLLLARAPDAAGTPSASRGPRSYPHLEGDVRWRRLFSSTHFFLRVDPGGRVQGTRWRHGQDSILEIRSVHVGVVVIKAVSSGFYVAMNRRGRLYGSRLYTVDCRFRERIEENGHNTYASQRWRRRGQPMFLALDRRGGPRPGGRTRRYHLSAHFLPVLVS
DENV2 CPE rescue = inhibitors of DENV2 cytopathic effect, primary screen, cell-based, plate reader, single concentration; DENV2-infected cells, cytopathic effect rescue; CPE inhibition, % at 9.99 µM; hit rate 1.7% among 350,000; in the data active = CPE inhibition above about 20%, passing the limit was not always enough; tested in BHK-21 cells;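 also: 0% = median of neutral control wells and 100% = median of positive control wells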
Starred values were filed as active, the others as inactive; x = no result given; ! = repeats disagree.

SMILES	XiGFP reactiv	ARNT TACC3 PPI	FN deposition inh	SIRT5 inh	FGF22 binding	DENV2 CPE rescue
C[C@H]1CN([C@@H](C)CO)C(=O)CCCn2cc(nn2)CO[C@H]1CN(C)C(=O)Nc1ccccc1F	0	-4	2	-1	0	0
O=C(Nc1cccc(C(F)(F)F)c1)OCCN1CCN(Cc2ccccc2)CCC1=O	0	-2	-4	x	0	70*
CCc1nc(SCc2ccccc2C)n[nH]1	0	-1	-4	-8	0	32*
CN1c2ccccc2Oc2nnc(N3CCN(Cc4ccccc4)CC3)cc21	0	10	x	x	43*	2
COc1ccccc1C(O)c1ncc(-c2cccc3ccccc23)[nH]1 (configuration not stated)	0	x	2	x	43*	2
Cc1noc(C)c1NC(=O)Nc1ccc2c(c1)C(=O)N([C@H](C)CO)C[C@@H](C)[C@@H](CN(C)Cc1ccc(C(F)(F)F)cc1)O2	1	-9	x	1	0	0
O=C(N/N=C/c1ccc[nH]1)c1ccccc1OCc1ccc(F)cc1	0	-5	-2	22*	0	1
COc1ccc(OC)c(S(=O)(=O)N2CCN(c3c(C)cccc3C)CC2)c1	0	0	2	-1	0	27*
NC(=O)NC(=O)CC1S/C(=N/N=C2/NC(=O)CS2)NC1=O (configuration not stated)	0	66*	4	-3	0	-4
COc1cccc(CN2CC(C(=O)N(C)CC3CCOCC3)CCC2=O)c1 (configuration not stated)	0	-3	-5	19*	0	4
COCC#Cc1ccc([C@@H]2[C@@H](CO)N3C(=O)CN(C(=O)Nc4ccc(F)cc4)C[C@@H]23)cc1	0	x	x	0	x	4
C[C@@H]1CN([C@@H](C)CO)C(=O)c2cc(NC(=O)Nc3ccc4c(c3)OCO4)ccc2O[C@H]1CN(C)Cc1ccc(Cl)c(Cl)c1	0	-7	x	-1	0	-9
C[C@@H]1CN([C@@H](C)CO)C(=O)Cc2cc(NS(=O)(=O)c3ccc(Cl)cc3)ccc2O[C@H]1CN(C)CC1CC1	-1	6	x	2	0	-2
O=S1(=O)N[C@@H](Cc2ccccc2)COc2cccc(N3CCCCC3)c21	0	x	11	0	0	3
CC(=O)c1ccc(NC(=O)Nc2ccncc2)cc1	0	-2	-6	-2	43	-2
O=C(Nc1ccc(N2CCCC2)c(Cl)c1)c1ccc([N+](=O)[O-])o1	0	17	-6	0	43*	1
CCCCCCN1C[C@H](O)[C@@H](n2cc(C3CC3)nn2)C[C@@H]1c1ccc(C)cc1	0	x	-7	x	44*	2
C[C@H](CO)N1C[C@H](C)[C@H](CN(C)S(=O)(=O)c2ccc(Cl)cc2)OCc2ccccc2-c2c(n(C)c3ccccc23)C1=O	0	x	0	22*!	0	-13
C[C@@H]1CN([C@@H](C)CO)C(=O)c2cccc(NC(=O)Nc3ccccc3)c2O[C@@H]1CN(C)S(=O)(=O)c1cn(C)cn1	0	-3	x	6	0	11
Cc1noc(C)c1S(=O)(=O)Nc1ccc2c(c1)C(=O)N([C@@H](C)CO)C[C@H](C)[C@H](CN(C)S(=O)(=O)c1cn(C)cn1)OCCCC[C@@H](C)O2	0	-8	3	-2	0	-7
Cc1cccc(OC(=O)Nc2ccc(C(=O)O)c(O)c2)c1	0	x	0	35*	1	14
O=c1nc(Oc2ccccc2)nc2ncccn12	0	x	0	x	43*	3
CNC[C@@H]1Oc2ccc(N(C)C)cc2CC(=O)N([C@@H](C)CO)C[C@@H]1C	0	-6	-16	6	0	7
O=S(=O)(/N=C(/NC(=S)Nc1ccccc1)c1ccccc1)c1ccc(Cl)cc1	0	5	2	-5	0	4
O=C(Nc1cc(F)ccc1F)N[C@@H]1CC[C@@H](CCn2cc(C3CCCC3)nn2)O[C@H]1CO	0	x	14	3	x	-8
SMILES	XiGFP reactiv	ARNT TACC3 PPI	FN deposition inh	SIRT5 inh	FGF22 binding	DENV2 CPE rescue
COCC(=O)Nc1ccc2c(c1)C(=O)N(C)[C@@H]1CC[C@H](CC(=O)NCCc3ccncc3)O[C@@H]1CO2	0	12	-17	8	0	12
CCOC(=O)/C(N=Nc1c(C)n(C)n(-c2ccccc2)c1=O)=C(/O)c1ccccc1	0	12	1	0	43*	x
C[C@H](CO)N1C[C@H](C)[C@H](CN(C)Cc2ccncc2)Oc2ncc(/C=C/c3ccccc3)cc2C1=O	-2	0	x	-8	0	23*
CC(NC(c1ccccc1)c1ccccc1)C(=O)N1CCCc2ccccc21 (configuration not stated)	0	2	6	x	x	x
O=C(c1cccnc1)N1CC2(C1)[C@@H](c1ccccc1)[C@@H](CO)N2CC1CC1	0	x	x	-3	0	20*
CNC[C@H]1OCCCC[C@@H](C)Oc2ccc(N)cc2C(=O)N([C@@H](C)CO)C[C@H]1C	0	14	0	-7	0	-7
CN(CC(=O)Nc1ccc(F)cc1)C(=O)CCc1nc2sc3c(c2c(=O)[nH]1)CCCC3	0	-11	2	1	0	19
O=C(COC(=O)c1cnccn1)Nc1ccc(Cl)cn1	0	10	11	-3	0	0
CN1CCN(C(=S)Nc2ccc(Cl)c(Cl)c2)CC1	0	-5	9	x	0	78*
C[C@@H]1CN([C@@H](C)CO)C(=O)c2cccc(N(C)C)c2O[C@H]1CN(C)C(=O)Nc1ccccc1	0	-5	-2	3	0	30*
CCCNC(=O)N(C)C[C@@H]1Oc2cc(-c3ccc(C)cc3)ccc2S(=O)(=O)N([C@H](C)CO)C[C@H]1C	0	3	12	-1	0	-8
C[C@@H]1CN([C@H](C)CO)C(=O)c2cc(-c3cccc(C(=O)N(C)C)c3)cnc2O[C@@H]1CN(C)S(=O)(=O)c1ccccc1	0	0	3	-4	0	-1
C[C@H]1CN([C@@H](C)CO)C(=O)c2cc(NC(=O)C3CC3)ccc2O[C@H]1CN(C)S(=O)(=O)c1cccs1	-1	-8	x	-21	0	36*
O=C(c1ccc2c(c1)OCO2)N1CC(=O)N2[C@H](C1)[C@H](c1ccc(C#Cc3ccccc3)cc1)[C@@H]2CO	0	x	x	1	x	50*

Assay outcomes: PubChem BioAssay, Broad Institute
